Measurements reported in PMC5771863 (Anesthesiology, 2018).

What was measured:
Assay type in all cases: cell-based
[1] = molecular target: T1, α1β3F301Cγ2L GABAA receptors (Homo sapiens, UniProt P14867+P28472, F326C); test: Substituted cysteine modification-protection; conditions: pCMBS + maximal GABA, 10 to 20 μM ALX, 10 to 20 μM ETO
[2] = molecular target: wild-type α1β3γ2L GABAA receptors (Homo sapiens, UniProt P14867+P28472); conditions: […] ETO, 5 μM PRO, […] ALX (2 x EC50 tadpole LoRR)
[3] = molecular target: α1T237Cβ3γ2L GABAA receptors (Homo sapiens, UniProt P14867+P28472, T264C); test: Substituted cysteine modification-protection; conditions: 10 μM ALX, 10 μM ETO
[4] = molecular target: GABAA receptors with α1Q242C mutation (Homo sapiens, UniProt P14867+P28472, Q269C); test: Receptor sensitivity to anesthetics; conditions: authors' unpublished data
[5] = molecular target: T2, α1β3F293Cγ2L GABAA receptors (Homo sapiens, UniProt P14867+P28472, F318C); test: Substituted cysteine modification-protection; conditions: pCMBS + maximal GABA, initial concentrations, 10 μM ALX
T2 sequence (P14867 28-456): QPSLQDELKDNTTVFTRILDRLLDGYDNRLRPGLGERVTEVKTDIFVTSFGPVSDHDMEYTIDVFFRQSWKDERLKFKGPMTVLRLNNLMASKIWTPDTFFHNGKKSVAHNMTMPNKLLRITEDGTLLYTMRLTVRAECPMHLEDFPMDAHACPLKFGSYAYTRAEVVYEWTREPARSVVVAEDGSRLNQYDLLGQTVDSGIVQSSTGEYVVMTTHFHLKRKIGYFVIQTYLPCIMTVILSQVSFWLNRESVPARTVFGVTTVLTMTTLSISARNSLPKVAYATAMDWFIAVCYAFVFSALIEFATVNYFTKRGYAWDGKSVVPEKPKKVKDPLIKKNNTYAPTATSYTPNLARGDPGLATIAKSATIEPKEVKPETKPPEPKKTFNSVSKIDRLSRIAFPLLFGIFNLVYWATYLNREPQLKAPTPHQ
T2 sequence (P28472 26-473 F318C): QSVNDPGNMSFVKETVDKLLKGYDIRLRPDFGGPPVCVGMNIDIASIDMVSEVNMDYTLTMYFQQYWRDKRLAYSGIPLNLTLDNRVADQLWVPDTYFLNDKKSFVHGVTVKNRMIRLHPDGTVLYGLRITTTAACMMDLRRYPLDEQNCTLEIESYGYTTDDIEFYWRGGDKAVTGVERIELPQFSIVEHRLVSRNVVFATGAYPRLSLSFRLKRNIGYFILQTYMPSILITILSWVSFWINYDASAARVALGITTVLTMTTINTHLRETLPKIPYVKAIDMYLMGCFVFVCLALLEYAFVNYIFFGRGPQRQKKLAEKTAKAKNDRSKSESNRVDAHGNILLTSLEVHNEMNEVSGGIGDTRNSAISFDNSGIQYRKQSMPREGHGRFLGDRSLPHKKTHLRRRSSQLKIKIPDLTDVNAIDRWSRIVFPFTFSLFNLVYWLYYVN
T2 sequence (P18507 40-475 partner): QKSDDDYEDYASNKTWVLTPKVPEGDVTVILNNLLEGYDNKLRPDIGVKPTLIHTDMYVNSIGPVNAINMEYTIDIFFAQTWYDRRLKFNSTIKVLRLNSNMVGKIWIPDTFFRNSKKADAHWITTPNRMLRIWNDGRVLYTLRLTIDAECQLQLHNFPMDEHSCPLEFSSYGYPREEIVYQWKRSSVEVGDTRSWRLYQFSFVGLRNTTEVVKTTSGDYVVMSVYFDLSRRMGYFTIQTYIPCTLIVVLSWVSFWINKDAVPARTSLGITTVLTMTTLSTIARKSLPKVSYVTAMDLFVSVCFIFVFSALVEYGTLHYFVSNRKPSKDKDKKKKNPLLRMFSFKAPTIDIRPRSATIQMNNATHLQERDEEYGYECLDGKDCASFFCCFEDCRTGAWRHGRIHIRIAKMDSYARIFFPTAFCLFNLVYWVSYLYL

[6] = molecular target: T3, α1β3L297Cγ2L GABAA receptors (Homo sapiens, UniProt P14867+P28472, L322C); test: Substituted cysteine modification-protection; conditions: pCMBS + maximal GABA
T3 sequence (P14867 28-456): as the sequence (P14867 28-456) above
T3 sequence (P28472 26-473 L322C): as the sequence (P28472 26-473 F318C) above, with C293F, L297C counted along it
T3 sequence (P18507 40-475 partner): as the sequence (P18507 40-475 partner) above

[7] = molecular target: β3 subunits with Y284C mutations co-expressed with α1 and γ2L (Homo sapiens, UniProt P14867+P28472, Y309C); test: GABA-activated currents, two-electrode voltage clamp in Xenopus oocytes; conditions: β3Y284C co-expressed with α1 and γ2L in Xenopus oocytes
Method in brief: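 Human α1 and γ2L were co-expressed with mutant β3 from mRNA (1:1:5, ~50 ng per oocyte) over 48 to 72 hours at 17 °C in ND96. […] A current of ≥ 0.5 μA was required for further experiments.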

[8] = molecular target: T2, α1β3F293Cγ2L GABAA receptors; conditions: control modification conditions
[9] = molecular target: α1β3T266Cγ2L GABAA receptors (Homo sapiens, UniProt P14867+P28472, T291C); test: Functional effect of pCMBS exposure
[10] = molecular target: α1β3T262Cγ2L GABAA receptors (Homo sapiens, UniProt P14867+P28472, T287C); test: Functional effect of pCMBS exposure
[11] = molecular target: α1β3M283Cγ2L GABAA receptors (Homo sapiens, UniProt P14867+P28472, M308C); test: Functional effect of pCMBS exposure
[12] = molecular target: T3, α1β3L297Cγ2L GABAA receptors; test: Functional effect of pCMBS exposure
[13] = molecular target: α1β3γ2L GABAA receptors (wild-type) (Homo sapiens, UniProt P14867+P28472); test: Functional effect of pCMBS exposure
[14] = molecular target: T4, α1β3V290Cγ2L GABAA receptors (Homo sapiens, UniProt P14867+P28472, V315C); test: Functional effect of pCMBS exposure
[15] = molecular target: α1β3M286Cγ2L GABAA receptors (Homo sapiens, UniProt P14867+P28472, M311C); test: Functional effect of pCMBS exposure
[16] = molecular target: α1β3F289Cγ2L GABAA receptors (Homo sapiens, UniProt P14867+P28472, F314C); test: Functional effect of pCMBS exposure
[17] = molecular target: α1β3G287Cγ2L GABAA receptors (Homo sapiens, UniProt P14867+P28472, G312C); test: Functional effect of pCMBS exposure
[18] = molecular target: T2, α1β3F293Cγ2L GABAA receptors; test: Functional effect of pCMBS exposure
[19] = molecular target: α1β3E298Cγ2L GABAA receptors (Homo sapiens, UniProt P14867+P28472, E323C); test: Functional effect of pCMBS exposure
[20] = molecular target: T1, α1β3F301Cγ2L GABAA receptors; test: Functional effect of pCMBS exposure
[21] = molecular target: T4, α1β3V290Cγ2L GABAA receptors
[22] = low concentrations of anesthetics

wild-type α1β3γ2L GABAA receptors, sequence (P14867 28-456): as the sequence (P14867 28-456) above
wild-type α1β3γ2L GABAA receptors, sequence (P28472 26-473): as the sequence (P28472 26-473 F318C) above, with C293F counted along it
wild-type α1β3γ2L GABAA receptors, sequence (P18507 40-475 partner): as the sequence (P18507 40-475 partner) above

CCOC(=O)c1cncn1[C@H](C)c1ccccc1 [ETO, R-Etomidate]
effect on apparent rate of pCMBS modification [1]: unaffected
enhancement of gating of receptors activated with EC5 GABA [2]: similarly enhance
effect on pCMBS modification rates [3]: inhibited modification
receptor sensitivity to anesthetic [4]: insensitivity to ALX, but not to ETO
effect on apparent rate of pCMBS modification [5]: accelerated
effect on apparent rate of pCMBS modification ([6]; 50 μM ALX vs. 50 μM ETO): inhibition by ALX, but not ETO
effect on apparent rate of pCMBS modification [6, 22]: unaffected

NCCCC(=O)O [GABA, γ-Aminobutyric acid]
GABA-activated currents [7]: No GABA-activated currents were detected
fraction of receptors activated by maximal GABA [8]: about 16%

CC(C)c1cccc(C(C)C)c1O [PRO, 2,6-diisopropylphenol]
enhancement of gating of receptors activated with EC5 GABA [2]: similarly enhance
effect on apparent rate of pCMBS modification [5]: accelerated
effect on apparent rate of pCMBS modification [6, 22]: unaffected

O=S(=O)([O-])c1cc[c]([Hg][Cl])cc1.[Na+] [pCMBS, Para-chloromercuribenzenesulfonic acid sodium salt]
Maximal Effect of pCMBS Modification (range): ↑ lo/hi GABA response [9]: ↑ lo/hi GABA response (10 to 13-fold)
Maximal Effect of pCMBS Modification (range): Reduce max current [10]: Reduce max current (95–99%)
effect of pCMBS exposure on activation by GABA ([10]; low and high GABA): similarly reduced activation by both low and high GABA
Maximal Effect of pCMBS Modification (range) [11]: No effect
Maximal Effect of pCMBS Modification (range): ↑ lo/hi GABA response [12]: ↑ lo/hi GABA response (5.5 to 7.2-fold)
Maximal Effect of pCMBS Modification (range) [13]: No effect
effect of pCMBS exposure on receptor function ([13]; pCMBS at 1 mM for 60 s): unaffected
Maximal Effect of pCMBS Modification (range): ↑ lo/hi GABA response [14]: ↑ lo/hi GABA response (2.3 to 3.1-fold)
Maximal Effect of pCMBS Modification (range): ↑ lo/hi GABA response [15]: ↑ lo/hi GABA response (5.8 to 7.8-fold)
Maximal Effect of pCMBS Modification (range): ↑ lo/hi GABA response [16]: ↑ lo/hi GABA response (2.8 to 4.0-fold)
Maximal Effect of pCMBS Modification (range): ↑ lo/hi GABA response [17]: ↑ lo/hi GABA response (2.3 to 3.5-fold)
Maximal Effect of pCMBS Modification (range): ↑ lo/hi GABA response [18]: ↑ lo/hi GABA response (2.6 to 4.3-fold)
Maximal Effect of pCMBS Modification (range): ↑ lo/hi GABA response [19]: ↑ lo/hi GABA response (3.5 to 5.5-fold)
Maximal Effect of pCMBS Modification (range): ↑ lo/hi GABA response [20]: ↑ lo/hi GABA response (3.8 to 4.9-fold)

C=CCC1(c2cccc(C3(C(F)(F)F)N=N3)c2)C(=O)NC(=O)N(C)C1=O (stereo not drawn) [mTFD-MPAB, R-allyl-m-trifluoromethyl-mephobarbital]
effect on apparent rate of pCMBS modification [21]: unaffected
